The list is not random: actives were taken first. Their share in the collection is about 4%.
Arrestin-AP2 inh: blocks beta-arrestin peptide binding to AP2 adaptin; FITC-arrestin peptide / GST-AP2 beads, flow cytometry; AP2 beta2 appendage carries R879A mutation; actives 0.31% (n = 340,000); inhibition, % at 10 µM;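 active = inhibition above a set limit, near 3 SD of compounds lacking own fluorescence, cut at about 54% in these data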;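 also: plate controls were DMSO wells for no effect and 5 µM unlabelled arrestin peptide for full effect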
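Test system: GST-tagged AP2 beta2-adaptin appendage (R879A) on 4 µm glutathione beads; also added: fluorescein-tagged arrestin peptide at 50 nM final; timing: 12 min plus 1 h, RT; signal: flow cytometry, FL1 (488/535 nm); read-out: percent drop in bead-associated FITC signal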
NR3A LBD binder: modulates the human NR3A ligand-binding domain. NR3A LBD differential scanning fluorimetry, Tm shift; 0% = protein alone, 100% = glycine-bound protein. Tm shift relative to glycine control, % at 25 µM. actives 2.5% (n = 340,000). AID 1259313;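 active = melting temperature shift of at least 10% of the positive control shift, at one fixed dose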
hiPSC survival: enhancers of human iPSC single-cell survival; hiPSC single-cell survival, ATPlite luminescence; 100% = ROCK inhibitor wells, 0% = DMSO; survival enhancement, % at 20 µM; actives 0.044% (n = 360,000); AID 602274; in the data active = survival enhancement above about 18%;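 also: cells exposed to compounds for 16 hours before the ATP read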
Cardio protect: protects H9c2 cardiomyocytes from peroxide injury. H2O2 injury protection, ATPLite, 2 h. protection from H2O2 cell death, % at 20 µM. actives 0.63% (n = 360,000). AID 588492;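 active = compounds giving at least 50% protection of heart cells from peroxide-induced death in the single-dose screen, raw or plate-pattern-corrected value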;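 also: 0% = DMSO wells with peroxide and 100% = DMSO wells without peroxide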
SENP1 inh: blocks the human SENP1 SUMO protease catalytic domain; AID 624204; actives 0.21% (n = 360,000); Q9P0U3; inhibition, % at 10 µM; recombinant SENP1 catalytic domain, CyPet-SUMO1-YPet FRET cleavage;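 active = inhibition at least 30% at 10 µM, raw YFP signal under a set limit, fluorescence ratio 0.5 to 1.5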;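 also: 0% = enzyme with DMSO and 100% = no enzyme wells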
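Assay system: hSENP1 catalytic domain, recombinant. Amount: SENP1 enzyme, 20 pM final. Schedule: 50 min reaction, RT, dark. Technique: FRET, CFP and YFP emission. Control set: no-enzyme wells low, DMSO-plus-enzyme wells high control.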
FAS TE block: blocks the thioesterase domain of human fatty acid synthase | recombinant FAS-TE, OMFH fluorogenic substrate, fluorescence endpoint | inhibition, % at 15 µM | actives 0.67% (n = 360,000) | AID 602261;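 active = compounds whose normalised, plate-corrected inhibition of enzyme fluorescence in the single-dose primary screen is 50% or more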;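 also: 0% = DMSO with enzyme and 100% = substrate without enzyme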
Arr AP2 CP1: human beta-arrestin and AP2 interaction inhibition, cherry pick. shares compounds with Arrestin-AP2 inh. actives 2% (n = 1,300). inhibition, % at 10 µM. GST-AP2 beads, FITC arrestin peptide binding, flow cytometry; GST-fused beta2-adaptin appendage, R879A mutant;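 active = inhibition above a set limit, roughly 3 SD of non-fluorescent compound noise, cut at about 38% in these data; inactive = inhibition at or below that limit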;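 also: loss of bead fluorescence from 50 nM FITC arrestin peptide bound to appendage; 0% = negative control wells and 100% = excess unlabelled arrestin peptide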
Target sequence (P63010 whole entry, looked up, the tested form may be a part, one chain of several): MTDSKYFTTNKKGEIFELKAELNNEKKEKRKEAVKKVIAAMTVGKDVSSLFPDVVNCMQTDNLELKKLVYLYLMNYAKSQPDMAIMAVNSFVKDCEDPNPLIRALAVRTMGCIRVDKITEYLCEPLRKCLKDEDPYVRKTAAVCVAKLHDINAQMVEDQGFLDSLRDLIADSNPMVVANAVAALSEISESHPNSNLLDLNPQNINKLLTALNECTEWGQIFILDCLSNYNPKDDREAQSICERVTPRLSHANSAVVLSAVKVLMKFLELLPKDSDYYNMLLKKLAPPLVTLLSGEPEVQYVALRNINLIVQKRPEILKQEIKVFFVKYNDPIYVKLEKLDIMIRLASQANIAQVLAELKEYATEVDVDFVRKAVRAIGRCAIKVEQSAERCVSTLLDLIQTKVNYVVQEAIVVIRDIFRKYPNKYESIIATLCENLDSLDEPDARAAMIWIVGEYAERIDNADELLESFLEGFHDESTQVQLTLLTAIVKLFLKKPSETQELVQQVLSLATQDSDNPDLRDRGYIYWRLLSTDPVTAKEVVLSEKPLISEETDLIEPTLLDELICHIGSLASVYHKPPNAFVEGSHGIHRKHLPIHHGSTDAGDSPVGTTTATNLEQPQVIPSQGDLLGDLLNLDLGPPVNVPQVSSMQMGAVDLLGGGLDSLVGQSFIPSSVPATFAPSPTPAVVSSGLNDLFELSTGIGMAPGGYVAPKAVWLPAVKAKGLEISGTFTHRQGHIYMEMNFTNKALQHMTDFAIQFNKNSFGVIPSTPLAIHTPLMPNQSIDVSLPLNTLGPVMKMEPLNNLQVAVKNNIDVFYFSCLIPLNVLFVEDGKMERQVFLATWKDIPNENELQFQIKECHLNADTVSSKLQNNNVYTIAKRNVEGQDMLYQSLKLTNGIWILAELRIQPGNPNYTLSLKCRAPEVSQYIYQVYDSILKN
GST GSH counter: counter-screen for beta-arrestin AP2 inhibitors: GST-GSH bead binding. inhibition, % at 10 µM. GST-fluorescein binding to GSH beads, fluorescence. actives 2% (n = 1,300). shares compounds with Arrestin-AP2 inh;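 active = inhibition above 50%, about 3 SD of the inhibition seen with non-fluorescent compounds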;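 also: fluorescein maleimide labelled GST captured on 4 micron glutathione beads; higher means more loss of bead fluorescence from quenching or blocked binding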
* = called active by the depositor; · = no result shown.

SMILES	Arrestin-AP2 inh	NR3A LBD binder	hiPSC survival	Cardio protect	SENP1 inh	FAS TE block	Arr AP2 CP1	GST GSH counter
CCCS(=O)(=O)c1nc(S(=O)(=O)c2ccc(C)cc2)c(N2CCC(C(N)=O)CC2)s1	61*	0	0	5	-2	7	-4	-6
CCOC1=C2CN(S(=O)(=O)c3ccc(C)cc3)C(c3ccc(CC)cc3)CC2n2c(=O)n(-c3ccccc3)c(=O)n2C1 (centres undefined)	·	·	·	·	1	·	·	·
CCC(=O)Nc1ccc(-c2ccc(N3CCN(C)CC3)nn2)cc1	55*	-2	2	3	1	-6	-3	-4
O=C(Nc1ccc(Br)cc1)Nc1cnccn1	15	2	-1	-3	1	0	-5	·
O=C(OC1CCOC1=O)c1cccc(S(=O)(=O)Nc2cccc(Cl)c2)c1 (centres undefined)	63*	-2	2	10	1	-2	-10	-4
CCCCC[C@@H](C)N1C[C@@H](COCc2ccccc2)Oc2cc(N3CC[C@H](N(C)C)C3)ccc2S1(=O)=O	·	·	-1	·	0	19	·	·
CC(C)N(C(=O)[C@H]1C[C@H](CC(=O)NCc2ccco2)C(=O)N2CCc3c([nH]c4cc(-c5ccco5)ccc34)[C@]12C)C(C)C	60*	-2	-1	3	-13	6	-9	-1
COc1ccc(NC(=O)CCCn2c(=O)[nH]c3ccccc3c2=O)cc1	9	2	-1	0	-1	-5	-14	-6
COc1cc(OC)c(N(C)S(=O)(=O)c2cccc(C(=O)OCC(=O)N(C)Cc3ccccc3)c2)cc1Cl	-4	-1	0	6	0	43	·	·
CCN(C(=O)COC(=O)Cc1c[nH]c2ccccc12)c1c(N)n(Cc2ccccc2)c(=O)[nH]c1=O	71*	-2	0	1	-9	-6	-5	-6
CCOC(=O)C1=C(COC(=O)CCc2ccc(CC)cc2)NC(=O)NC1C (centres undefined)	-8	-1	2	-6	2	6	-1	1
CCN(CC(=O)Nc1c(F)cccc1F)C(=O)/C=C/c1ccc2ccccc2n1	60*	1	0	-2	3	1	22	5
COc1ccc(N2CCN(C(CNS(=O)(=O)c3cc(F)ccc3F)c3cccnc3)CC2)cc1 (centres undefined)	84*	1	-1	5	0	-5	16	-11
Fc1ccccc1-c1nc(NCc2ccco2)c2ccccc2n1	13	-6	0	-9	2	17	·	·
CC(=O)c1ccc(NC(=O)c2ccc3snnc3c2)cc1	-15	5	0	1	-1	1	·	·
CC(=O)Nc1cccc(NC(=O)c2cccc(Cl)c2)c1	·	·	0	2	1	-2	·	·
CCOc1ccc(CCN2C(=S)N([C@@H](CC(C)C)CN3CCCC3CN3C(=S)NC[C@@H]3CC(C)C)C[C@@H]2Cc2ccc(O)cc2)cc1 (some centres undefined)	31	7	-4	-7	0	-88	·	·
Cc1ccccc1CC(=O)Nc1ccc2c(c1)CCC2	60*	-1	0	-4	3	-5	-2	-1
CC1=NNC(=O)C1CC(=O)N/N=C/C(C)=C/c1ccccc1 (centres undefined)	·	-2	2	5	2	-8	·	·
COc1cccc(NC(=O)CSc2nc3n[nH]c(C)c3c(=N)n2-c2cccc(OC)c2)c1	-4	-3	0	38	1	-1	·	·
CC(C)(C)[C@H]1C=C(C(=O)N2CCOCC2)O[C@@H](OCCCCO)C1	54*	-1	-1	12	1	-8	-7	-2
N#C/C(=C(/O)COC(=O)c1ccc(O)cc1)c1nc2ccccc2[nH]1	13	-2	0	-1	-21	-11	·	·
CCN(CC)C(=O)C1=C(C)N(Cc2ccc(C(C)(C)C)cc2)C(=O)C(CC(=O)NCc2ccco2)C1 (centres undefined)	·	·	-1	-3	0	2	·	·
